Laboratory results from ChEMBL document CHEMBL1914395, “Design, synthesis, and biological evaluation of callophycin A and analogues as potential chemopreventive and anticancer agents” (Bioorg Med Chem, 2011).

Columns and labels:
[1] = target: T1, Nitric oxide synthase, inducible (Mus musculus) (UniProt P29477); experiment: Inhibition of iNOS-mediated nitric oxide production in LPS-stimulated mouse RAW 264.7 cells at 50 uM pretreated 15 mins before LPS challenge measured after 20 hrs relative to control; assay type: cell-based
T1 sequence (whole entry): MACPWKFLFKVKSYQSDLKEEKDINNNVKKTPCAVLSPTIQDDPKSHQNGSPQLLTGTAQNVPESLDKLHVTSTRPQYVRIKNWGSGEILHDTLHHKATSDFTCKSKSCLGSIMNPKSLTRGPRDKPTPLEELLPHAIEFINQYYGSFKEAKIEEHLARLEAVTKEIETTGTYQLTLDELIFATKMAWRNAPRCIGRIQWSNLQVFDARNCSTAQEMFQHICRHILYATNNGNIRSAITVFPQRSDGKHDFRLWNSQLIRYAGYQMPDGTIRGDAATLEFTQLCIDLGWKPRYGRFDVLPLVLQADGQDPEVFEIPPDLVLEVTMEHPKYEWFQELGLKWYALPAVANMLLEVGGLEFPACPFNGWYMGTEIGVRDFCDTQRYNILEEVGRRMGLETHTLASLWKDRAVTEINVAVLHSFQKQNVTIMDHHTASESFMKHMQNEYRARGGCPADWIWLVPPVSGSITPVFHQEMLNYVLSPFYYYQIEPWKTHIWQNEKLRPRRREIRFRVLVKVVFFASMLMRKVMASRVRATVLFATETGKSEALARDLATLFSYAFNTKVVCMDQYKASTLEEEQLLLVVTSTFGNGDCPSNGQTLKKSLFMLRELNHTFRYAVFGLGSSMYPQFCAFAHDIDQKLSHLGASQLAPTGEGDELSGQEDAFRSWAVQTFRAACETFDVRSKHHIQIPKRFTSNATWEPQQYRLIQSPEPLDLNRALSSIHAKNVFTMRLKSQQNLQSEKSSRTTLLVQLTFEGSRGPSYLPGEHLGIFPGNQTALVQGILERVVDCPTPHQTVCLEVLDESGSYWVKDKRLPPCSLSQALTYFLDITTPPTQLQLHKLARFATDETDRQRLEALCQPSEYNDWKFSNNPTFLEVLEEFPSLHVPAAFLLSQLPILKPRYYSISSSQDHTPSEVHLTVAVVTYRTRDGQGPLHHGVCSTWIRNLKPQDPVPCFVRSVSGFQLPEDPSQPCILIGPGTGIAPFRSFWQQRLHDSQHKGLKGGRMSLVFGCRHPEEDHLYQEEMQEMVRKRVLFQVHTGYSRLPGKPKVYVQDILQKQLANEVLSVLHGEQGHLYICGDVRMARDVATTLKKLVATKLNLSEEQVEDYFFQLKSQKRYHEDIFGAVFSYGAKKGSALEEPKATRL
Outline: (§1)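 RAW 264.7 cells cultured 24 h at 37°C, then given serially diluted compounds for 15 min before LPS (1 μg/mL) for 20 h. Nitrite in the medium measured with Griess reagent at 540 nm against a sodium nitrite standard curve. Cytotoxicity checked by SRB under the same conditions.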

HEK293 [2] = experiment: Inhibition of TNF-alpha-induced NFkappaB activation in human HEK293 cells assessed as cell survival at 50 uM after 6 hrs by luciferase assay relative to control; assay type: cell-based
[3] = target: NAD(P)H dehydrogenase [quinone] 1 (Mus musculus) (UniProt Q64669); experiment: Induction of quinone reductase 1 activity in mouse Hepa-1c1c7 cells assessed as cell survival at 50 uM by MTT assay relative to control; assay type: cell-based
Sequence of NAD(P)H dehydrogenase [quinone] 1 (Mus musculus) (Q64669 whole entry): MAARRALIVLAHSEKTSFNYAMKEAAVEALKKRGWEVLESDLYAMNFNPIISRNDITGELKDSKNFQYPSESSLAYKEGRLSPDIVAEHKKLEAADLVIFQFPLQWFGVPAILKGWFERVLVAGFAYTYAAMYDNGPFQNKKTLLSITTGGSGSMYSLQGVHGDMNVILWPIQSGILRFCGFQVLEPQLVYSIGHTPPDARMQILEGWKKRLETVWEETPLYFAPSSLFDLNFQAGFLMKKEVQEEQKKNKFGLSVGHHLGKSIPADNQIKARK

[4] = target: T2, Nitric oxide synthase, inducible (Mus musculus, UniProt P29477); experiment: Inhibition of iNOS-mediated nitric oxide production in LPS-stimulated mouse RAW 264.7 cells pretreated 15 mins before LPS challenge measured after 20 hrs relative to control; assay type: cell-based; outline: as §1
T2 sequence (P29477 whole entry): T1 sequence (whole entry)

MCF7 [5] = experiment: Antiproliferative activity against human MCF7 cells after 72 hrs by SRB assay; assay type: functional, cell-based; conditions: MCF7, 72 h
Outline: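 MCF7 cells, 1 × 10^4 per well, plated directly onto compounds and incubated 72 h at 37°C, 5% CO2. Fixed with 10% TCA, stained with 0.4% SRB in 1% acetic acid. Bound dye dissolved in 10 mM Tris pH 10.0, absorbance read at 515 nm. Survival expressed relative to DMSO-treated controls.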

HEK293 [6] = experiment: Inhibition of TNF-alpha-induced NFkappaB activation in human HEK293 cells at 50 uM after 6 hrs by luciferase assay relative to control; assay type: cell-based
Outline: (§2)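 Cells incubated 6 h with TNFα plus test compound, then luciferase activity measured. Results expressed as percent of TNFα-treated control. Screening concentration 50 μM.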

Aromatase [7] = target: T3, Aromatase (Homo sapiens, UniProt P11511); experiment: Inhibition of aromatase at 50 uM after 10 mins preincubation by plate reader relative to control
T3 sequence (P11511 whole entry): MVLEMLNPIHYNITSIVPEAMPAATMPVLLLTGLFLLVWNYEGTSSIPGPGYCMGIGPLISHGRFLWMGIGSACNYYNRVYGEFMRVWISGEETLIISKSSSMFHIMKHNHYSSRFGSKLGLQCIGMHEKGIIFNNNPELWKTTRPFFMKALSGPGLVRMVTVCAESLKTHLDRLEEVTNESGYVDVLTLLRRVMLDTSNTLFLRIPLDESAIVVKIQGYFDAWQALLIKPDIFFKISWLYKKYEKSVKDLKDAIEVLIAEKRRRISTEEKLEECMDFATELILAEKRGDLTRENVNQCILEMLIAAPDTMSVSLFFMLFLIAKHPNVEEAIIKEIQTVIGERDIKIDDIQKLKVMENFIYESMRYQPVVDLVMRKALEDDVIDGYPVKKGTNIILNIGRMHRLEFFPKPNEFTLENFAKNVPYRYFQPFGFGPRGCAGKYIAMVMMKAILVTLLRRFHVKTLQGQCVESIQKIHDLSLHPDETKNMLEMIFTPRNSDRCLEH
Outline: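 CYP19 enzyme. Compound pre-incubated 10 min with an NADPH-regenerating system (NADP+, glucose 6-phosphate, G6PDH, MgCl2, albumin) in 50 mM potassium phosphate pH 7.4. Enzyme and 0.4 μM dibenzylfluorescein substrate then added, 30 min at 37 °C. Quenched with 2 N NaOH and incubated a further 2 h at 37 °C. Fluorescence read at ex 485/em 530 nm. Compound tested at 50 μM.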

MCF7 [8] = experiment: Antiproliferative activity against human MCF7 cells assessed as survival at 50 uM after 72 hrs by SRB assay relative to control; assay type: functional; conditions: MCF7, 72 h, read-out: Survival
Outline: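 MCF7 cells (1 × 10^4 per well) were plated onto compound and kept at 37°C, 5% CO2 for 72 h. Cells were fixed in 10% TCA for 30 min and stained with 0.4% SRB in 1% acetic acid for 30 min. Bound dye was dissolved in 10 mM Tris (pH 10.0) and read at 515 nm. Survival is given as % of DMSO-treated controls, screened at 50 μM.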

[9] = target: NAD(P)H dehydrogenase [quinone] 1 (Mus musculus) (UniProt Q64669); experiment: Induction of quinone reductase 1 activity in mouse Hepa-1c1c7 cells at 50 uM by MTT assay relative to untreated control; assay type: cell-based
Outline: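 Hepa 1c1c7 murine hepatoma cells treated with compound at 50 μM. QR1 measured by NADPH-dependent, menadiol-mediated reduction of MTT to formazan. Protein measured by crystal violet staining of identical plates. Specific activity is nmol formazan per mg protein per min. Induction ratio is treated versus DMSO-treated control.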

[10] = target: T1, Nitric oxide synthase, inducible (Mus musculus); experiment: Inhibition of iNOS-mediated nitric oxide production in LPS-stimulated mouse RAW 264.7 cells assessed as cell survival at 50 uM pretreated 15 mins before LPS challenge measured after 20 hrs relative to control; assay type: cell-based
Outline: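 RAW 264.7 cells were incubated at 37°C, 5% CO2 for 24 h. They were then exposed to compound for 15 min before LPS (1 μg/mL) was added for 20 h. Cytotoxicity was measured by SRB staining under the same conditions. Survival is expressed as % relative to vehicle-treated controls at 50 μM.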

Aromatase [11] = target: T3, Aromatase; experiment: Inhibition of aromatase after 10 mins preincubation by plate reader relative to control
[12] = Inhibition of TNF-alpha-induced NFkappaB activation in human HEK293 cells after 6 hrs by luciferase assay; assay type: cell-based; conditions: HEK293, 6 h; outline: as §2
[13] = target: NAD(P)H dehydrogenase [quinone] 1 (Mus musculus) (UniProt Q64669); experiment: Induction of quinone reductase 1 in mouse Hepa 1c1c7 cells assessed as concentration of compound required to double enzyme activity by MTT assay; assay type: cell-based
Outline: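 Dose-response in Hepa 1c1c7 cells, run for substances with induction ratio >2 at 50 μM. QR1 activity measured as menadiol-mediated, NADPH-dependent MTT reduction to formazan, normalised to crystal violet protein content. CD is the concentration that doubles specific activity relative to DMSO control.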

## COC(=O)[C@@H]1Cc2c([nH]c3ccccc23)CN1S(=O)(=O)c1ccc(C)cc1
[1]
  inhibition: 73.8%
HEK293 [2]
  Survival: 171%
[3]
  Survival: 61%
[4]
  IC50: 22.6 µM
MCF7 [5]
  IC50: 37 µM
HEK293 [6]
  inhibition: 6%
Aromatase [7]
  inhibition at 50 µM: 41.7%
MCF7 [8]
  viability at 50 µM: 19%
[9]
  Ratio: 1.3
[10]
  Survival: 116%
Aromatase [11]
  IC50: 63.2 µM

## COC(=O)[C@@H]1Cc2c([nH]c3ccccc23)CN1C(=O)NCCc1ccccc1
[1]
  inhibition: 48.2%
HEK293 [2]
  Survival: 94.6%
[3]
  Survival: 59.6%
MCF7 [5]
  IC50: 25.4 µM
HEK293 [6]
  inhibition: 87.7%
Aromatase [7]
  inhibition at 50 µM: 31.8%
[12]
  IC50: 16.9 µM
MCF7 [8]
  viability at 50 µM: 1.3%
[9]
  Ratio: 0.5
[10]
  Survival: 68.9%

## C=CCOC(=O)N1Cc2[nH]c3ccccc3c2C[C@H]1C(=O)OC
[1]
  inhibition: 8.5%
HEK293 [2]
  Survival: 191%
[3]
  Survival: 83.4%
HEK293 [6]
  inhibition: 33.3%
Aromatase [7]
  inhibition at 50 µM: 54.6%
MCF7 [8]
  viability at 50 µM: 70.4%
[9]
  Ratio: 1.9
[10]
  Survival: 94.2%
Aromatase [11]
  IC50: 44.8 µM

## COC(=O)[C@H]1Cc2c([nH]c3ccccc23)CN1S(C)(=O)=O
[1]
  inhibition: 12.9%
HEK293 [2]
  Survival: 158%
[3]
  Survival: 86.3%
HEK293 [6]
  inhibition: 42.2%
Aromatase [7]
  inhibition at 50 µM: 40.2%
MCF7 [8]
  viability at 50 µM: 90.9%
[9]
  Ratio: 1.6
[10]
  Survival: 79.9%
Aromatase [11]
  IC50: 68.1 µM

## COC(=O)[C@@H]1Cc2c([nH]c3ccccc23)CN1CC1CC1
[1]
  inhibition: 23.5%
[13]
  CD: 34 µM
HEK293 [2]
  Survival: 152%
[3]
  Survival: 68.6%
HEK293 [6]
  inhibition: 54.1%
Aromatase [7]
  inhibition at 50 µM: 47.7%
MCF7 [8]
  viability at 50 µM: 85.6%
[9]
  Ratio: 2.2
[10]
  Survival: 99.8%
Aromatase [11]
  IC50: 58.6 µM

## COC(=O)[C@H]1Cc2c([nH]c3ccccc23)CN1S(=O)(=O)c1ccc(Br)cc1
[1]
  inhibition: 3.8%
[13]
  CD: 29.7 µM
HEK293 [2]
  Survival: 154%
[3]
  Survival: 83.7%
MCF7 [5]
  IC50: 42.1 µM
HEK293 [6]
  inhibition: 43.7%
Aromatase [7]
  inhibition at 50 µM: 35.5%
MCF7 [8]
  viability at 50 µM: 30.6%
[9]
  Ratio: 2.1
[10]
  Survival: 89.7%

## COC(=O)[C@@H]1Cc2c([nH]c3ccccc23)CN1C(=O)NC(C)C
[1]
  inhibition: 37.8%
[13]
  CD: 6.4 µM
HEK293 [2]
  Survival: 117%
[3]
  Survival: 61.2%
HEK293 [6]
  inhibition: 69%
Aromatase [7]
  inhibition at 50 µM: 54%
[12]
  IC50: 26.5 µM
MCF7 [8]
  viability at 50 µM: 71%
[9]
  Ratio: 2.9
[10]
  Survival: 94.3%
Aromatase [11]
  IC50: 47.3 µM
